# Source: ChEMBL document CHEMBL2034886, “Anticancer and radiosensitizing evaluation of some new pyranothiazole-Schiff bases bearing the biologically active sulfonamide moiety” (Eur J Med Chem, 2012)
# Tested on: MCF7
# Experiment: Cytotoxicity against human MCF7 cells assessed as surviving fraction at 10 uM after 48 hrs by sulforhodamine B assay
# Format: functional
# Details: not given
# Method in brief: (§1)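 SRB assay on MCF7 breast cancer cells plated at 10^4 cells/well for 24 h before treatment. Compounds were dissolved in DMSO, diluted with saline and tested at 10, 25, 50 and 100 in triplicate wells for 48 h at 37 °C under 5% CO₂. Cells were fixed and stained 30 min with 0.4% SRB in 1% acetic acid, washed four times with acetic acid, and the dye was recovered in Tris-EDTA and read on an ELISA reader. IC50 was taken from the survival curve.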
row,Structure (SMILES),Activity [fraction]
1,COc1ccc(C2C(C#N)=C(/N=C/c3ccc(F)cc3)Oc3nc(Nc4ccc(S(N)(=O)=O)cc4)sc32)cc1 (stereo not given),0.845
2,COc1ccc(C2C(C#N)=C(/N=C/c3ccc(Cl)cc3Cl)Oc3nc(Nc4ccc(S(N)(=O)=O)cc4)sc32)cc1 (stereo not given),0.693
3,COc1ccc(C2C(C#N)=C(/N=C/c3ccc(N(C)C)cc3)Oc3nc(Nc4ccc(S(N)(=O)=O)cc4)sc32)cc1 (stereo not given),0.792
4,COc1ccc(C2C(C#N)=C(/N=C/C=C/c3ccccc3)Oc3nc(Nc4ccc(S(N)(=O)=O)cc4)sc32)cc1 (stereo not given),0.828
5,COc1ccc(C2C(C#N)=C(/N=C/c3ccc(O)cc3)Oc3nc(Nc4ccc(S(N)(=O)=O)cc4)sc32)cc1 (stereo not given),0.872
6,COc1ccc(C2C(C#N)=C(/N=C/c3ccc4c(c3)OCO4)Oc3nc(Nc4ccc(S(N)(=O)=O)cc4)sc32)cc1 (stereo not given),0.814

# Tested on: MCF7
# Experiment: Cytotoxicity against human MCF7 cells assessed as surviving fraction at 25 uM after 48 hrs by sulforhodamine B assay
# Format: functional
# Details: not given
# Method in brief: as §1
row,Structure (SMILES),Activity [%]
1,COc1ccc(C2C(C#N)=C(/N=C/c3ccc(F)cc3)Oc3nc(Nc4ccc(S(N)(=O)=O)cc4)sc32)cc1 (stereo not given),55.1
2,COc1ccc(C2C(C#N)=C(/N=C/c3ccc(Cl)cc3Cl)Oc3nc(Nc4ccc(S(N)(=O)=O)cc4)sc32)cc1 (stereo not given),50.3
3,COc1ccc(C2C(C#N)=C(/N=C/c3ccc(N(C)C)cc3)Oc3nc(Nc4ccc(S(N)(=O)=O)cc4)sc32)cc1 (stereo not given),70.1
4,COc1ccc(C2C(C#N)=C(/N=C/C=C/c3ccccc3)Oc3nc(Nc4ccc(S(N)(=O)=O)cc4)sc32)cc1 (stereo not given),60.1
5,COc1ccc(C2C(C#N)=C(/N=C/c3ccc(O)cc3)Oc3nc(Nc4ccc(S(N)(=O)=O)cc4)sc32)cc1 (stereo not given),63.8
6,COc1ccc(C2C(C#N)=C(/N=C/c3ccc4c(c3)OCO4)Oc3nc(Nc4ccc(S(N)(=O)=O)cc4)sc32)cc1 (stereo not given),66

# Tested on: MCF7
# Experiment: Cytotoxicity against human MCF7 cells assessed as surviving fraction at 100 uM after 48 hrs by sulforhodamine B assay
# Format: functional
# Details: not given
# Method in brief: as §1
row,Structure (SMILES),Activity [%]
1,COc1ccc(C2C(C#N)=C(/N=C/c3ccc(F)cc3)Oc3nc(Nc4ccc(S(N)(=O)=O)cc4)sc32)cc1 (stereo not given),44.3
2,COc1ccc(C2C(C#N)=C(/N=C/c3ccc(Cl)cc3Cl)Oc3nc(Nc4ccc(S(N)(=O)=O)cc4)sc32)cc1 (stereo not given),39.1
3,COc1ccc(C2C(C#N)=C(/N=C/c3ccc(N(C)C)cc3)Oc3nc(Nc4ccc(S(N)(=O)=O)cc4)sc32)cc1 (stereo not given),37.8
4,COc1ccc(C2C(C#N)=C(/N=C/C=C/c3ccccc3)Oc3nc(Nc4ccc(S(N)(=O)=O)cc4)sc32)cc1 (stereo not given),37
5,COc1ccc(C2C(C#N)=C(/N=C/c3ccc(O)cc3)Oc3nc(Nc4ccc(S(N)(=O)=O)cc4)sc32)cc1 (stereo not given),30.7
6,COc1ccc(C2C(C#N)=C(/N=C/c3ccc4c(c3)OCO4)Oc3nc(Nc4ccc(S(N)(=O)=O)cc4)sc32)cc1 (stereo not given),39.3

# Tested on: MCF7
# Experiment: Cytotoxicity against human MCF7 cells after 48 hrs by sulforhodamine B assay
# Format: functional, cell-based
# Details: MCF7, 48 h
# Method in brief: as §1
row,Structure (SMILES),IC50 [µM]
1,COc1ccc(C2C(C#N)=C(/N=C/c3ccc(F)cc3)Oc3nc(Nc4ccc(S(N)(=O)=O)cc4)sc32)cc1 (stereo not given),28.9
2,COc1ccc(C2C(C#N)=C(/N=C/c3ccc(Cl)cc3Cl)Oc3nc(Nc4ccc(S(N)(=O)=O)cc4)sc32)cc1 (stereo not given),23.5
3,COc1ccc(C2C(C#N)=C(/N=C/c3ccc(N(C)C)cc3)Oc3nc(Nc4ccc(S(N)(=O)=O)cc4)sc32)cc1 (stereo not given),36.2
4,COc1ccc(C2C(C#N)=C(/N=C/C=C/c3ccccc3)Oc3nc(Nc4ccc(S(N)(=O)=O)cc4)sc32)cc1 (stereo not given),28.9
5,COc1ccc(C2C(C#N)=C(/N=C/c3ccc(O)cc3)Oc3nc(Nc4ccc(S(N)(=O)=O)cc4)sc32)cc1 (stereo not given),34.5
6,COc1ccc(C2C(C#N)=C(/N=C/c3ccc4c(c3)OCO4)Oc3nc(Nc4ccc(S(N)(=O)=O)cc4)sc32)cc1 (stereo not given),38.2

# Tested on: MCF7
# Experiment: Cytotoxicity against human MCF7 cells assessed as surviving fraction at 50 uM after 48 hrs by sulforhodamine B assay
# Format: functional
# Design: unit not given here
# Details: not given
# Method in brief: as §1
row,Structure (SMILES),Activity
1,COc1ccc(C2C(C#N)=C(/N=C/c3ccc(F)cc3)Oc3nc(Nc4ccc(S(N)(=O)=O)cc4)sc32)cc1 (stereo not given),0.38
2,COc1ccc(C2C(C#N)=C(/N=C/c3ccc(Cl)cc3Cl)Oc3nc(Nc4ccc(S(N)(=O)=O)cc4)sc32)cc1 (stereo not given),0.377
3,COc1ccc(C2C(C#N)=C(/N=C/c3ccc(N(C)C)cc3)Oc3nc(Nc4ccc(S(N)(=O)=O)cc4)sc32)cc1 (stereo not given),0.347
4,COc1ccc(C2C(C#N)=C(/N=C/C=C/c3ccccc3)Oc3nc(Nc4ccc(S(N)(=O)=O)cc4)sc32)cc1 (stereo not given),0.242
5,COc1ccc(C2C(C#N)=C(/N=C/c3ccc(O)cc3)Oc3nc(Nc4ccc(S(N)(=O)=O)cc4)sc32)cc1 (stereo not given),0.37
6,COc1ccc(C2C(C#N)=C(/N=C/c3ccc4c(c3)OCO4)Oc3nc(Nc4ccc(S(N)(=O)=O)cc4)sc32)cc1 (stereo not given),0.419
